From ChEMBL document CHEMBL1165908, “Novel benzimidazole-pyrimidine conjugates as potent antitumor agents” (Eur J Med Chem, 2010)
Structures can show the parent of a compound that is named as a salt.

Key:
KB = test: Cytotoxicity against human KB cells after 3 days by MTT assay; format: functional, cell-based; details: 72 h
Procedure, shortened: (§1)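 Cells grown in RPMI 1640 with 10% fetal calf serum, plated at 2 × 10^4 cells, held 12 h at 37 °C in 5% CO2, then exposed to test sample for 3 days at 37 °C. MTT added for 4 h, formazan dissolved in DMSO, absorbance read at 570 nm. IC50 taken as 50% growth inhibition relative to untreated control; each experiment run at least 3 times.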

SK-OV-3 = test: Cytotoxicity against human SKOV3 cells after 3 days by MTT assay; format: functional, cell-based; details: SK-OV-3, 72 h; procedure, shortened: as §1
SF-268 = test: Cytotoxicity against human SF268 cells after 3 days by MTT assay; format: functional, cell-based; details: SF-268, 72 h; procedure, shortened: as §1
NCI-H460 = test: Cytotoxicity against human NCI-H460 cells after 3 days by MTT assay; format: functional, cell-based; details: NCI-H460, 72 h; procedure, shortened: as §1
[1] = Cytotoxicity against human RKOp27 cells after 3 days by MTT assay; format: functional, cell-based; details: RKOp27, 72 h; procedure, shortened: as §1
HL-60 = test: Cytotoxicity against human HL60 cells after 3 days by MTT assay; format: functional, cell-based; details: HL-60, 72 h
U-937 = test: Cytotoxicity against human U937 cells after 3 days by MTT assay; format: functional, cell-based; details: U-937, 72 h; procedure, shortened: as §1
K562 = test: Cytotoxicity against human K562 cells after 3 days by MTT assay; format: functional, cell-based; details: K562, 72 h; procedure, shortened: as §1
G-361 = test: Cytotoxicity against human G361 cells after 3 days by MTT assay; format: functional, cell-based; details: G-361, 72 h; procedure, shortened: as §1
SK-MEL-28 = test: Cytotoxicity against human SK-MEL-28 cells after 3 days by MTT assay; format: functional, cell-based; details: SK-MEL-28, 72 h; procedure, shortened: as §1
GOTO = test: Cytotoxicity against human GOTO cells after 3 days by MTT assay; format: functional, cell-based; details: 72 h; procedure, shortened: as §1
NB1 = test: Cytotoxicity against human NB-1 cells after 3 days by MTT assay; format: functional, cell-based; details: NB1, 72 h; procedure, shortened: as §1
[2] = Toxicity in ip dosed mouse assessed as mortality after 24 hrs; format: organism-based; details: in vivo
Procedure, shortened: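 Lorke two-phase design in mice, single intraperitoneal dose per group. Phase 1: three groups of three animals, each group one dose, observed 24 h for mortality and general behaviour. Phase 2: 3–4 groups of one mouse, doses chosen from phase 1 findings, observed 24 h. LD50 taken as geometric mean of lowest lethal dose and highest non-lethal dose; reported in mg/kg.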

Row | SMILES | IC50 (KB) [nM] | IC50 (SK-OV-3) [nM] | IC50 (SF-268) [nM] | IC50 (NCI-H460) [nM] | IC50 [1] [nM] | IC50 (HL-60) [nM] | IC50 (U-937) [nM] | IC50 (K562) [nM] | IC50 (G-361) [nM] | IC50 (SK-MEL-28) [nM] | IC50 (GOTO) [nM] | IC50 (NB1) [nM] | LD50 at 24 h [2] [mg/kg]
1 | N#Cc1c(O)nc(SCc2nc3ccccc3[nH]2)nc1-c1ccccc1 | 6.2 | 2.55 | 3.2 | 2.5 | 6.09 | 2.55 | 3.28 | 4.63 | 3.43 | 7.7 | 7.81 | 6.57 | 345
2 | CNc1nc(SCc2nc3ccccc3[nH]2)nc(-c2ccccc2)c1C#N | 2.7 | 3 | 3.2 | 3.2 | 3.7 | 6.57 | 19.2 | 13.2 | 12.5 | 2.87 | 3.28 | 4.46 | 302
3 | N#Cc1c(NN)nc(SCc2nc3ccccc3[nH]2)nc1-c1ccccc1 | 2.55 | 2.7 | 2.77 | 2.6 | 2.55 | 11.9 | 3.9 | 14.7 | 14.7 | 3 | 2.68 | 5.4 | 344
4 | CN1CCN(c2nc(SCc3nc4ccccc4[nH]3)nc(-c3ccccc3)c2C#N)CC1 | 2.7 | 1600 | 6.9 | 2.84 | 5.4 | 2.8 | 6.75 | 2.4 | 14.7 | 20 | 3.37 | 2.4 | 384
5 | Nc1ccn([C@@H]2O[C@H](CO)[C@@H](O)[C@@H]2O)c(=O)n1 [CYTARABINE] | – | – | 7680 | – | – | – | – | – | – | – | – | – | –
6 | N#Cc1c(Nc2ccccn2)nc(SCc2nc3ccccc3[nH]2)nc1-c1ccccc1 | 7.35 | 5.81 | 6.75 | 2.8 | 3.8 | 20 | 2.55 | 7 | 8.9 | 8.9 | 2.5 | 3.9 | 367
7 | CCNc1nc(SCc2nc3ccccc3[nH]2)nc(-c2ccccc2)c1C#N | 7.35 | 7.35 | 7.35 | 2.87 | 7.35 | 3.96 | 2.63 | 4.38 | 4.38 | 5.3 | 3.96 | 2.63 | 325
8 | N#Cc1c(-c2ccccc2)nc(SCc2nc3ccccc3[nH]2)nc1N1CCN(S(=O)(=O)c2ccccc2[N+](=O)[O-])CC1 | 4.44 | 3.2 | 3 | 3.7 | 5.6 | 2.77 | 3.28 | 14.7 | 9.6 | 8.9 | 3 | 2.5 | 325
9 | N#Cc1c(NC(N)=O)nc(SCc2nc3ccccc3[nH]2)nc1-c1ccccc1 | 9.6 | 6.75 | 3.37 | 14.7 | 2.5 | 2.9 | 3.37 | 4.54 | 2.55 | 4.8 | 11.3 | 7.35 | 347
10 | O=c1[nH]cc(F)c(=O)[nH]1 [FLUOROURACIL] | 4460 | – | – | – | – | – | – | – | – | – | – | – | –
11 | N#Cc1c(-c2ccccc2)nc(SCc2nc3ccccc3[nH]2)nc1N1CCN(C(=O)c2ccc([N+](=O)[O-])cc2)CC1 | 7.35 | 8.62 | 5.81 | 4.46 | 7.81 | 2.9 | 5.2 | 4.38 | 2.4 | 2.77 | 5.81 | 13.2 | 327
12 | Cl.N=c1[nH]c(=S)[nH]c2nc(SCc3nc4ccccc4[nH]3)nc(-c3ccccc3)c12 | 7.3 | 3.5 | 3.5 | 3 | 2.5 | 6.75 | 2.8 | 14.7 | 3.37 | 3.37 | 11.9 | 3.28 | 389
13 | CCCCCOC(=O)Nc1nc(=O)n([C@@H]2O[C@H](C)[C@@H](O)[C@H]2O)cc1F [CAPECITABINE] | – | – | – | – | 4330 | – | – | – | – | – | – | – | –
14 | N#Cc1c(-c2ccccc2)nc(SCc2nc3ccccc3[nH]2)nc1N1CCNCC1 | 2.87 | 2.63 | 20000 | 7.35 | 5.81 | 4 | 5.81 | 4.38 | 2.5 | 2.6 | 3.7 | 6.75 | 300
15 | N#Cc1c(Nc2ccncc2)nc(SCc2nc3ccccc3[nH]2)nc1-c1ccccc1 | 3.2 | 4.46 | 2.4 | 2.77 | 5.81 | 2.77 | 7.35 | 10 | 2.55 | 4.46 | 2.55 | 6.75 | 316
16 | ClCc1nc2ccccc2[nH]1 | – | – | – | – | – | – | – | – | – | – | – | – | 253
17 | Nc1ccn([C@@H]2O[C@H](CO)[C@@H](O)C2(F)F)c(=O)n1 [GEMCITABINE HYDROCHLORIDE] | – | – | – | 2130 | – | – | – | – | – | – | – | – | –
18 | COc1cccc2c1C(=O)c1c(O)c3c(c(O)c1C2=O)C[C@@](O)(C(=O)CO)C[C@@H]3O[C@H]1C[C@H](N)[C@H](O)[C@H](C)O1 [DOXORUBICIN] | – | 4160 | – | – | – | – | – | 6.12 | – | – | – | – | –
19 | Cl.N=c1[nH]c(=O)[nH]c2nc(SCc3nc4ccccc4[nH]3)nc(-c3ccccc3)c12 | 2.5 | 3.2 | 2.84 | 2.84 | 2.7 | 3.1 | 2.87 | 14.7 | 3.2 | 8.9 | 8.9 | 11.3 | 346
20 | N#Cc1c(Cl)nc(SCc2nc3ccccc3[nH]2)nc1-c1ccccc1 | 3.7 | 3.37 | 3.2 | 3.28 | 4.38 | 4.46 | 4.46 | 11.3 | 12.5 | 3.28 | 8.62 | 2.87 | 313
21 | N#Cc1c(-c2ccccc2)nc(SCc2nc3ccccc3[nH]2)nc1N1CCN(S(=O)(=O)c2ccccc2)CC1 | 3 | 2.77 | 2.87 | 4.6 | 7.35 | 4.23 | 6.2 | 3 | 8.62 | 6.41 | 5.81 | 3.28 | 327
22 | N#Cc1c(Nc2nccs2)nc(SCc2nc3ccccc3[nH]2)nc1-c1ccccc1 | 14.7 | 5.81 | 2.55 | 3.37 | 3.2 | 11.9 | 3.8 | 14.7 | 11.9 | 8.9 | 5.1 | 3.2 | 349
23 | N#Cc1c(-c2ccccc2)nc(SCc2nc3ccccc3[nH]2)nc1N1CCN(C(=O)c2ccccc2)CC1 | 3 | 4 | 2.8 | 3.2 | 2.55 | 6.75 | 2.68 | 3.4 | 2.4 | 8.9 | 8.62 | 7.35 | 327
24 | N#Cc1c(NNC(N)=S)nc(SCc2nc3ccccc3[nH]2)nc1-c1ccccc1 | 3 | 3 | 3.37 | 3.37 | 3.2 | 4.54 | 3 | 8.9 | 3.96 | 3.2 | 2.55 | 5.81 | 345
25 | N#Cc1c(NC(N)=S)nc(SCc2nc3ccccc3[nH]2)nc1-c1ccccc1 | 3.2 | 7.81 | 3.37 | 3.37 | 2.63 | 5.81 | 20 | 11.9 | 5.81 | 4.8 | 4.8 | 11.9 | 327
26 | Cc1ccc(S(=O)(=O)N2CCN(c3nc(SCc4nc5ccccc5[nH]4)nc(-c4ccccc4)c3C#N)CC2)cc1 | 3.28 | 4.54 | 7.81 | 22.7 | 2.5 | 4.23 | 4.1 | 11.3 | 4.38 | 4.38 | 4.38 | 6.75 | 345
